For 13 compounds, IC50 and CC50 results are on record in ChEMBL document CHEMBL1130289, “Polyanion inhibitors of human immunodeficiency virus and other viruses. 5. Telomerized anionic surfactants derived from amino acids” (J Med Chem, 1997).

A word on the IC50: it is the midpoint of a concentration-inhibition curve. One may read the CC50 as the concentration that lowers cell viability or growth by half. Read a low CC50 as greater toxicity to the cells.

The test system of test [1] is Human immunodeficiency virus 1. In words: Inhibitory concentration required to inhibit HIV-induced cytopathicity in CEM-4 cells by 50% based in the MTT assay; Not active. Type of test: functional, organism-based. (Cytopathic effects are the visible damage that an infection or toxin causes in cultured cells.)
For test [2], the system named is CEM-4. In words: Cytotoxic concentration required to reduce the viability of uninfected cells by 50% after 5 days of incubation in the presence on CEM-4 cells. Type of test: functional. Particulars: Homo sapiens, CEM-4, 120 h; call rule not given here. In a few lines:
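Uninfected CEM-4 cells were incubated with compound for 5 days. CC50 is the concentration that reduced viability by 50%. Values average at least two separate experiments.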

Test [3] relates to Human immunodeficiency virus 1. As to the kind of experiment: Inhibitory concentration required to inhibit HIV-induced cytopathicity in CEM-4 cells by 50% based in the MTT assay. Type of test: functional, organism-based. Particulars: Human immunodeficiency virus 1, CEM-4.

Turning to `CCCCCCCCCCCCSCCCCCCCCC(=O)NCCCCCCCCCCC(=O)[O-].[Na+]`, the IC50 result in test [1] is “Not Active”. The compound also returned a CC50 in test [2] of 29 µg/mL.
For `CCCCCCCCCCCCSCCCCCCC(=O)NCCCCCCCCCCC(=O)NCCC(=O)[O-].[Na+]`, the 50% inhibitory concentration (IC50) result in test [1] is “Not Active”. The 50% cytotoxic concentration (CC50) in test [2] was above 300 µg/mL.
Compound `CCCCCCCCCCCCSCCCCCCCCCCCCCCCCCCCCCCCCCCCCCCC(=O)N(CC)CCCCCCCCCCC(=O)NCC(=O)[O-].[Na+]` returned an IC50 in test [3] of 4 µg/mL. Moreover, it took 80 µg/mL to reach half-maximal cytotoxicity in test [2] (CC50).
With `CCCCCCCCCCCCSCCCCCCCCCCCCCCCCCCCCCCCCCCC(=O)N(C)CCCCCCCCCCC(=O)[O-].[Na+]`, the IC50 result in test [1] was “Not Active”. For the same compound, in test [2], the CC50 is above 200 µg/mL.
Regarding `CCCCCCCCCCCCSCCCCCCCCCCCCCCCCCCC(=O)N(C)CCCCCCCCCCC(=O)[O-].[Na+]`, the IC50 result in test [1] is on record as “Not Active”. In addition, in test [2], the CC50 is above 200 µg/mL.
With `CCCCCCCCCCCCSCCCCCCCCCCCCCCCCC(=O)N(CC)CCCCCCCCCCC(=O)NCCC(=O)[O-].[Na+]`, in test [1], the half-maximal inhibitory concentration (IC50) entry was “Not Active”. Besides, the CC50 in test [2] was above 100 µg/mL.
`CCCCCCCCCCCCSCCCCCCCCCCCCCCCCCCCCCCCCCCCCCCCCCCCCCCCCCCCCCCCCCCCCCCCCCCCCCCCCCCCCCCCCCCCCCCCCC(=O)N(CC)CCCCCCCCCCC(=O)[O-].[Na+]`: in test [3], the midpoint of inhibition, the IC50, lay at 5 µg/mL. In test [2], this compound registered a cytotoxic concentration (CC50) of 30 µg/mL.
Consider `CCCCCCCCCCCCSCCCCCCCCCCCCCCCCCCCCCCCCCCCCCCCCCCC(=O)N(CC)CCCCCCCCCCC(=O)NC(CCC(=O)[O-])C(=O)O.[Na+]` (stereo unspecified), for which, in test [3], it took 25 µg/mL to reach half-maximal inhibition (IC50). Further, the CC50 in test [2] was above 300 µg/mL.
Take `CCCCCCCCCCCCSCCCCC(=O)NCCCCCCCCCCC(=O)NC(CCC(=O)[O-])C(=O)O.[Na+]` (stereo unspecified): the IC50 entry in test [1] is “Not Active”. Besides, in test [2], the CC50 is above 100 µg/mL.
In test [3], `CCCCCCCCCCCCSCCCCCCCCC(=O)N(CC)CCCCCCCCCCC(=O)[O-].[Na+]` gave an IC50 of 25 µg/mL. The 50% cytotoxic concentration (CC50) in test [2] is 100 µg/mL.
Turning to `CCCCCCCCCCCCSCCCCCCCCCCCCCCCCCCCCCCCCCCCCCCCCCCCCCCCCC(=O)N(C)CCCCCCCCCCC(=O)[O-].[Na+]`, the IC50 entry in test [1] was “Not Active”. The compound further yielded a CC50 in test [2] above 200 µg/mL.
In the same order, the values of `CCCCCCCCCCCCSCCCCCCCCCCCCCCCCCCCCCCCCCCCCCCCCCCCCCCCCCCCCCCCCCCCCCCCCCCCCC(=O)N(CC)CCCCCCCCCCC(=O)NCCC(=O)[O-].[Na+]` are “Not Active” and above 100 µg/mL.
For `CCCCCCCCCCCCSCCCCCCCCCCCCCCC(=O)NCCCCCCCCCCC(=O)NCC(=O)[O-].[Na+]`, the IC50 in test [3] worked out at 15 µg/mL. In addition, the half-maximal cytotoxic concentration (CC50) in test [2] is above 300 µg/mL.
